Source: ChEMBL document CHEMBL2169776, “Antimicrobial activity of peptidomimetics against multidrug-resistant Escherichia coli: a comparative study of different backbones” (J Med Chem, 2012)
Converted amounts (≈) assume the structure as drawn. Square brackets hold non-standard residues; d marks the D form. Peptide text beside a SMILES is read from it. Nphe = O=C(O)CNCc1ccccc1; Nlys = NCCCCNCC(=O)O

Columns and labels:
Staphylococcus aureus = test: Antibacterial activity against methicillin-resistant Staphylococcus aureus isolate after 16 to 20 hrs by broth microdilution assay; assay type: functional
Klebsiella pneumoniae [1] = test: Antibacterial activity against multidrug resistant NDM-1 producing Klebsiella pneumoniae isolate after 16 to 20 hrs by broth microdilution assay; assay type: functional
Klebsiella pneumoniae [2] = test: Antibacterial activity against multidrug resistant KPC producing Klebsiella pneumoniae isolate after 16 to 20 hrs by broth microdilution assay; assay type: functional
Escherichia coli [3] = test: Antibacterial activity against multidrug resistant Amp-C producing Escherichia coli isolate after 16 to 20 hrs by broth microdilution assay; assay type: functional
Escherichia coli [4] = test: Antibacterial activity against multidrug resistant NDM-1 producing Escherichia coli isolate after 16 to 20 hrs by broth microdilution assay; assay type: functional
Escherichia coli [5] = test: Antibacterial activity against multidrug resistant ESBL producing Escherichia coli isolate after 16 to 20 hrs by broth microdilution assay; assay type: functional
Escherichia coli [6] = test: Antibacterial activity against Escherichia coli ATCC 25922 after 16 to 20 hrs by broth microdilution assay; assay type: functional
[7] = Therapeutic index, ratio of HC10 for human erythrocyte cells to MIC for multidrug resistant bacterial strains; settings: read-out: TI
Method in brief: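 TI = hemolytic activity divided by median of MIC values. Hemolysis: washed fresh human RBCs (1% v/v in TBS, pH 7.2) with 2-fold oligomer dilutions (1–128 μM), 37 °C, 1 h; supernatant OD 405 nm; melittin 400 μg/mL = 100%, TBS = 0%. HA = concentration giving ≥10% lysis. MICs by broth microdilution, 35 °C, 16–20 h.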

HeLa = test: Cytotoxicity against human HeLa cells assessed as growth inhibition after 1 hr; assay type: cell-based
Method in brief: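 HeLa cells seeded at 9000 per well, cultured 24 h; at 80−100% confluency washed with HBSS and exposed 1 h (37 °C, 50 rpm) to 2-fold serial dilutions in EMEM. After washing, MTS/PMS (240/2.4 μg/mL) in HBSS added for 1.5 h; formazan read at 492 nm. 0.2% SDS = 0%, EMEM alone = 100%. Test range 1−128 or 8−1024 μM; IC50 reported.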

[8] = Hemolytic activity against human RBCs after 1 hr by spectrophotometry; assay type: ADME, cell-based; settings: erythrocyte
Method in brief: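 Freshly drawn human erythrocytes washed in TBS (pH 7.2, 10 mM Tris, 150 mM NaCl), 1% v/v suspension mixed with 2-fold serial dilutions (1−128 μM) in water; 1 h at 37 °C. After pelleting, supernatant diluted 1:1 with water and hemoglobin read at OD 405 nm. Melittin (400 μg/mL) = 100%, TBS = 0%. Value is the lowest concentration giving ≥10% lysis.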

[9] = Proteolytic stability of compound in presence of Pronase by reverse phase HPLC analysis; assay type: ADME
Method in brief: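 Oligomer (2 mg/mL solution, 250 μL) incubated with Pronase (1.0 mg/mL solution, 50 μL) in 10 mM Tris pH 7.5 (1.2 mL); enzyme activity first confirmed on Nα-benzoyl arginine. Degradation followed by analytical reverse-phase HPLC (10−60% B) at 6, 12, 18 and 50 h; degradation product identified by HRMS.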

| Molecule | MIC (Staphylococcus aureus) [µM] | MIC (Klebsiella pneumoniae [1]) [µM] | MIC (Klebsiella pneumoniae [2]) [µM] | MIC (Escherichia coli [3]) [µM] | MIC (Escherichia coli [4]) [µM] | MIC (Escherichia coli [5]) [µM] | MIC (Escherichia coli [6]) [µM] | selectivity ratio [7] | IC50 (HeLa) [µM] | HC10 [8] [µM] | Stability [9] |
| --- | --- | --- | --- | --- | --- | --- | --- | --- | --- | --- | --- |
| CO/N=C(\C(=O)N[C@@H]1C(=O)N2C(C(=O)O)=C(COC(C)=O)CS[C@H]12)c1csc(N)n1 [CEFOTAXIME] | 34 (≈ 15.5 µg/mL) | > 134 | > 134 | 2.1 (≈ 0.956 µg/mL) | > 134 | > 134 | < 0.1 |  |  |  |  |
| CC(=O)N[C@@H](CCCCN)CC(=O)N[C@@H](Cc1ccccc1)C(=O)N[C@@H](CCCCN)CC(=O)N[C@@H](Cc1ccccc1)C(=O)N[C@@H](CCCCN)CC(=O)N[C@@H](Cc1ccccc1)C(=O)N[C@@H](CCCCN)CC(=O)N[C@@H](Cc1ccccc1)C(=O)N[C@@H](CCCCN)CC(=O)N[C@@H](Cc1ccccc1)C(=O)N[C@@H](CCCCN)CC(=O)N[C@@H](Cc1ccccc1)C(=O)N[C@@H](CCCCN)CC(=O)N[C@@H](Cc1ccccc1)C(=O)N[C@@H](CCCCN)CC(=O)N[C@@H](Cc1ccccc1)C(N)=O | 256 (≈ 608 µg/mL) | 256 (≈ 608 µg/mL) | 128 (≈ 304 µg/mL) | 16 (≈ 38 µg/mL) | 4 (≈ 9.5 µg/mL) | 8 (≈ 19 µg/mL) | 8 (≈ 19 µg/mL) | 8 | 133 | 64 | Stable |
| CC(=O)N[C@@H](CCCCN)C(=O)N[C@H](CC(=O)N[C@@H](CCCCN)C(=O)N[C@H](CC(=O)N[C@@H](CCCCN)C(=O)N[C@H](CC(=O)N[C@@H](CCCCN)C(=O)N[C@H](CC(=O)N[C@@H](CCCCN)C(=O)N[C@H](CC(=O)N[C@@H](CCCCN)C(=O)N[C@H](CC(=O)N[C@@H](CCCCN)C(=O)N[C@H](CC(=O)N[C@@H](CCCCN)C(=O)N[C@H](CC(N)=O)Cc1ccccc1)Cc1ccccc1)Cc1ccccc1)Cc1ccccc1)Cc1ccccc1)Cc1ccccc1)Cc1ccccc1)Cc1ccccc1 | 32 (≈ 76 µg/mL) | 128 (≈ 304 µg/mL) | 128 (≈ 304 µg/mL) | 32 (≈ 76 µg/mL) | 64 (≈ 152 µg/mL) | 32 (≈ 76 µg/mL) | 64 (≈ 152 µg/mL) | 1 | 31.1 | 64 | Stable |
| CC(=O)N(CCCCN)CC(=O)N[C@@H](Cc1ccccc1)C(=O)N(CCCCN)CC(=O)N[C@@H](Cc1ccccc1)C(=O)N(CCCCN)CC(=O)N[C@@H](Cc1ccccc1)C(=O)N(CCCCN)CC(=O)N[C@@H](Cc1ccccc1)C(=O)N(CCCCN)CC(=O)N[C@@H](Cc1ccccc1)C(=O)N(CCCCN)CC(=O)N[C@@H](Cc1ccccc1)C(=O)N(CCCCN)CC(=O)N[C@@H](Cc1ccccc1)C(=O)N(CCCCN)CC(=O)N[C@@H](Cc1ccccc1)C(N)=O (Ac-[Nlys]F[Nlys]F[Nlys]F[Nlys]F[Nlys]F[Nlys]F[Nlys]F[Nlys]F-NH2) | > 256 | 256 (≈ 579 µg/mL) | 256 (≈ 579 µg/mL) | 32 (≈ 72.4 µg/mL) | 32 (≈ 72.4 µg/mL) | 16 (≈ 36.2 µg/mL) | 16 (≈ 36.2 µg/mL) | > 5 | 267 | > 128 |  |
| CC(=O)N(CCCCN)CCC(=O)N[C@@H](Cc1ccccc1)C(=O)N(CCCCN)CCC(=O)N[C@@H](Cc1ccccc1)C(=O)N(CCCCN)CCC(=O)N[C@@H](Cc1ccccc1)C(=O)N(CCCCN)CCC(=O)N[C@@H](Cc1ccccc1)C(=O)N(CCCCN)CCC(=O)N[C@@H](Cc1ccccc1)C(=O)N(CCCCN)CCC(=O)N[C@@H](Cc1ccccc1)C(=O)N(CCCCN)CCC(=O)N[C@@H](Cc1ccccc1)C(=O)N(CCCCN)CCC(=O)N[C@@H](Cc1ccccc1)C(N)=O | 256 (≈ 608 µg/mL) | 256 (≈ 608 µg/mL) | 64 (≈ 152 µg/mL) | 16 (≈ 38 µg/mL) | 2 (≈ 4.75 µg/mL) | 16 (≈ 38 µg/mL) | 8 (≈ 19 µg/mL) | > 11 | 62.6 | > 128 | Stable |
| CC(=O)N[C@@H](CCCCN)C(=O)N[C@@H](Cc1ccccc1)C(=O)N[C@@H](CCCCN)C(=O)N[C@@H](Cc1ccccc1)C(=O)N[C@@H](CCCCN)C(=O)N[C@@H](Cc1ccccc1)C(=O)N[C@@H](CCCCN)C(=O)N[C@@H](Cc1ccccc1)C(=O)N[C@@H](CCCCN)C(=O)N[C@@H](Cc1ccccc1)C(=O)N[C@@H](CCCCN)C(=O)N[C@@H](Cc1ccccc1)C(=O)N[C@@H](CCCCN)C(=O)N[C@@H](Cc1ccccc1)C(=O)N[C@@H](CCCCN)C(=O)N[C@@H](Cc1ccccc1)C(N)=O | 16 (≈ 36.2 µg/mL) | > 256 | > 256 | > 256 | 128 (≈ 290 µg/mL) | > 256 | > 256 | < 0.004 | 19.6 | < 1 | Unstable |
| CC(=O)N[C@H](CCCCN)C(=O)N[C@H](Cc1ccccc1)C(=O)N[C@H](CCCCN)C(=O)N[C@H](Cc1ccccc1)C(=O)N[C@H](CCCCN)C(=O)N[C@H](Cc1ccccc1)C(=O)N[C@H](CCCCN)C(=O)N[C@H](Cc1ccccc1)C(=O)N[C@H](CCCCN)C(=O)N[C@H](Cc1ccccc1)C(=O)N[C@H](CCCCN)C(=O)N[C@H](Cc1ccccc1)C(=O)N[C@H](CCCCN)C(=O)N[C@H](Cc1ccccc1)C(=O)N[C@H](CCCCN)C(=O)N[C@H](Cc1ccccc1)C(N)=O | 16 (≈ 36.2 µg/mL) | 256 (≈ 579 µg/mL) | 256 (≈ 579 µg/mL) | 256 (≈ 579 µg/mL) | 128 (≈ 290 µg/mL) | 256 (≈ 579 µg/mL) | 128 (≈ 290 µg/mL) | < 0.008 | 18.1 | < 1 | Stable |
| O=C(O)c1cn(C2CC2)c2cc(N3CCNCC3)c(F)cc2c1=O [CIPROFLOXACIN] | 19 (≈ 6.3 µg/mL) |  |  |  |  |  | < 0.1 |  |  |  |  |
| CC(=O)N[C@@H](CCCCN)CC(=O)N[C@H](CC(=O)N[C@@H](CCCCN)CC(=O)N[C@H](CC(=O)N[C@@H](CCCCN)CC(=O)N[C@H](CC(=O)N[C@@H](CCCCN)CC(=O)N[C@H](CC(=O)N[C@@H](CCCCN)CC(=O)N[C@H](CC(=O)N[C@@H](CCCCN)CC(=O)N[C@H](CC(=O)N[C@@H](CCCCN)CC(=O)N[C@H](CC(=O)N[C@@H](CCCCN)CC(=O)N[C@H](CC(N)=O)Cc1ccccc1)Cc1ccccc1)Cc1ccccc1)Cc1ccccc1)Cc1ccccc1)Cc1ccccc1)Cc1ccccc1)Cc1ccccc1 | 16 (≈ 39.8 µg/mL) | 32 (≈ 79.6 µg/mL) | 32 (≈ 79.6 µg/mL) | 32 (≈ 79.6 µg/mL) | 32 (≈ 79.6 µg/mL) | 32 (≈ 79.6 µg/mL) | 16 (≈ 39.8 µg/mL) | 4 | 31 | 128 | Stable |
| CC(=O)N[C@@H](CCCCN)C(=O)N(CCC(=O)N[C@@H](CCCCN)C(=O)N(CCC(=O)N[C@@H](CCCCN)C(=O)N(CCC(=O)N[C@@H](CCCCN)C(=O)N(CCC(=O)N[C@@H](CCCCN)C(=O)N(CCC(=O)N[C@@H](CCCCN)C(=O)N(CCC(=O)N[C@@H](CCCCN)C(=O)N(CCC(=O)N[C@@H](CCCCN)C(=O)N(CCC(N)=O)Cc1ccccc1)Cc1ccccc1)Cc1ccccc1)Cc1ccccc1)Cc1ccccc1)Cc1ccccc1)Cc1ccccc1)Cc1ccccc1 | > 256 | 256 (≈ 608 µg/mL) | 128 (≈ 304 µg/mL) | 8 (≈ 19 µg/mL) | 4 (≈ 9.5 µg/mL) | 4 (≈ 9.5 µg/mL) | 8 (≈ 19 µg/mL) | > 21 | 25.9 | > 128 | Stable |
| CC(=O)N(CCCCN)CCC(=O)N(CCC(=O)N(CCCCN)CCC(=O)N(CCC(=O)N(CCCCN)CCC(=O)N(CCC(=O)N(CCCCN)CCC(=O)N(CCC(=O)N(CCCCN)CCC(=O)N(CCC(=O)N(CCCCN)CCC(=O)N(CCC(=O)N(CCCCN)CCC(=O)N(CCC(=O)N(CCCCN)CCC(=O)N(CCC(N)=O)Cc1ccccc1)Cc1ccccc1)Cc1ccccc1)Cc1ccccc1)Cc1ccccc1)Cc1ccccc1)Cc1ccccc1)Cc1ccccc1 | 256 (≈ 636 µg/mL) | 256 (≈ 636 µg/mL) | 256 (≈ 636 µg/mL) | 16 (≈ 39.8 µg/mL) | 4 (≈ 9.95 µg/mL) | 8 (≈ 19.9 µg/mL) | 16 (≈ 39.8 µg/mL) | > 10 | 169 | > 128 | Stable |
| CC(=O)N(CCCCN)CC(=O)N(CC(=O)N(CCCCN)CC(=O)N(CC(=O)N(CCCCN)CC(=O)N(CC(=O)N(CCCCN)CC(=O)N(CC(=O)N(CCCCN)CC(=O)N(CC(=O)N(CCCCN)CC(=O)N(CC(=O)N(CCCCN)CC(=O)N(CC(=O)N(CCCCN)CC(=O)N(CC(N)=O)Cc1ccccc1)Cc1ccccc1)Cc1ccccc1)Cc1ccccc1)Cc1ccccc1)Cc1ccccc1)Cc1ccccc1)Cc1ccccc1 (Ac-[Nlys][Nphe][Nlys][Nphe][Nlys][Nphe][Nlys][Nphe][Nlys][Nphe][Nlys][Nphe][Nlys][Nphe][Nlys][Nphe]-NH2) | 256 (≈ 579 µg/mL) | 256 (≈ 579 µg/mL) | 256 (≈ 579 µg/mL) | 32 (≈ 72.4 µg/mL) | 32 (≈ 72.4 µg/mL) | 64 (≈ 145 µg/mL) | 32 (≈ 72.4 µg/mL) | > 4 | 194 | > 128 | Stable |
| GENTAMICIN | 56 | 111 | > 111 | 6.9 | > 111 | > 111 | 1.7 |  |  |  |  |
